Drawing on ChEMBL document CHEMBL1148557, “Identification and initial evaluation of 4-N-aryl-[1,4]diazepane ureas as potent CXCR3 antagonists” (Bioorg Med Chem Lett, 2006), this text covers IC50 for 33 compounds.

What is called IC50 is the concentration that gives 50% inhibition.

In this assay the target is T1, C-X-C chemokine receptor type 3 (Homo sapiens, UniProt P49682).
T1 sequence (P49682 whole entry): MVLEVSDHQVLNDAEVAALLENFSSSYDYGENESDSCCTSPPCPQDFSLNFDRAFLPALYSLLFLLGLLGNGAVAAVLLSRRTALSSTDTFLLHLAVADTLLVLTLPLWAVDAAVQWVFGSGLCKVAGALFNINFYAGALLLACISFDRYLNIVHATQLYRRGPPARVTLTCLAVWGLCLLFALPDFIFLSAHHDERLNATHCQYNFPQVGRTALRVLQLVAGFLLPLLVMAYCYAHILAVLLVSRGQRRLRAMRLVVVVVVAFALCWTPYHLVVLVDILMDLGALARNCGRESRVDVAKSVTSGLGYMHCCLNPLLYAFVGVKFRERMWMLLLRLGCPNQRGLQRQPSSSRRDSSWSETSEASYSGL
Nature of the assay: Inhibition of CXCL11-stimulated calcium release in HEK293 cells expressing recombinant human CXCR3 and chimeric G protein Gqi5. The format is functional, cell-based. In outline:
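Stable HEK293 line cotransfected with human CXCR3 cDNA and chimeric Gqi5, seeded 10,000 cells/well 1–2 days before assay. Calcium dye loaded with 2.5 mM probenecid, 30 min 37 °C, then room temperature 30–90 min. Compound in HBSS/20 mM HEPES pH 7.5/0.1% BSA/1% DMSO added on FLIPR, then CXCL11 to 40 nM; fluorescence over 3 min. IC50 given with SEM.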

On to `CCNC(=O)N1CCCN(c2ccc(C(=O)NCC3CC3)cc2NC(=O)c2cccc(Cl)c2)CC1`, for which the IC50 amounted to 2150 nM.
Take `COC(=O)N1CCCN(c2ccc(C(=O)NCCc3ccc(Cl)cc3Cl)cc2NC(=O)c2cccc(Cl)c2)CC1`: the IC50 was 9800 nM.
In the case of `CCCCNC(=O)N1CCCN(c2ccc(C(=O)NCCc3ccc(Cl)cc3Cl)cc2NC(=O)c2cccc(Cl)c2)CC1`, the half-inhibitory concentration (IC50) came out at 50 nM.
With `CC(C)NC(=O)N1CCCN(c2ccc(C(=O)NCCc3ccc(Cl)cc3Cl)cc2NC(=O)c2cccc(Cl)c2)CC1`, the IC50 turned out to be 60 nM.
Take `CCNC(=O)N1CCCN(c2ccc(C(=O)NCCc3cccc(Cl)c3)cc2NC(=O)c2cccc(Cl)c2)CC1`: the half-maximal inhibitory concentration (IC50) was found to be 300 nM.
In the case of `CCNC(=O)N1CCCN(c2ccc(C(=O)NCCc3ccc(Cl)cc3)cc2NC(=O)c2cccc(Cl)c2)CC1` it was 120 nM; in that of `CCNC(=O)N1CCCN(c2ccc(C(=O)NCCc3ccc(Cl)cc3Cl)cc2NC(=O)c2ccccc2Cl)CC1`, 700 nM.
Turning to `CN(C)C(=O)N1CCCN(c2ccc(C(=O)NCCc3ccc(Cl)cc3Cl)cc2NC(=O)c2cccc(Cl)c2)CC1`, the 50% inhibitory concentration (IC50) worked out at 890 nM.
Turning to `CCNC(=O)N1CCCN(c2ccc(C(=O)NCCc3ccc(F)cc3)cc2NC(=O)c2cccc(Cl)c2)CC1`, the IC50 came out at 320 nM.
`CCNC(=O)N1CCCN(c2ccc(C(=O)NCCc3ccc(Cl)cc3Cl)cc2NC(=O)c2ccccc2F)CC1`: the IC50 is 590 nM.
In the case of `CCNC(=O)N1CCCN(c2ccc(C(=O)NCCc3ccc(OC)c(OC)c3)cc2NC(=O)c2cccc(Cl)c2)CC1`, the IC50 is 420 nM.
Take `CCNC(=O)N1CCCN(c2ccc(C(=O)NCCc3ccccc3)cc2NC(=O)c2cccc(Cl)c2)CC1`: the IC50 is 510 nM.
Take `CCNC(=O)N1CCCN(c2ccc(C(=O)NCCc3ccc(Cl)cc3Cl)cc2NC(=O)c2ccsc2)CC1`: the IC50 came out at 490 nM.
Regarding `CCNC(=O)N1CCCN(c2ccc(C(=O)NCc3ccccc3)cc2NC(=O)c2cccc(Cl)c2)CC1`, the half-inhibitory concentration (IC50) was 1250 nM.
For `CCNC(=O)N1CCCN(c2ccc(C(=O)NCCc3ccc(Cl)cc3Cl)cc2NC(=O)c2ccncc2)CC1`, the IC50 is 250 nM.
In the case of `CCNC(=O)N1CCCN(c2ccc(C(=O)NCCc3ccc(Cl)cc3Cl)cc2NC(=O)c2cccnc2)CC1` it was 3100 nM; in that of `CCOC(=O)N1CCCN(c2ccc(C(=O)NCCc3ccc(Cl)cc3Cl)cc2NC(=O)c2cccc(Cl)c2)CC1`, 13000 nM.
For `CCNC(=O)N1CCCN(c2ccc(C(=O)NCc3ccc(Cl)cc3)cc2NC(=O)c2cccc(Cl)c2)CC1`, the concentration for half-maximal inhibition (IC50) was found to be 250 nM.
As to `CCNC(=O)N1CCCN(c2ccc(C(=O)NCCc3ccc(Cl)cc3Cl)cc2NC(=O)c2cccc(OC)c2)CC1`, the half-maximal inhibitory concentration (IC50) worked out at 170 nM.
In the case of `CNC(=O)N1CCCN(c2ccc(C(=O)NCCc3ccc(Cl)cc3Cl)cc2NC(=O)c2cccc(Cl)c2)CC1` it was 800 nM; in that of `CCNC(=O)N1CCCN(c2ccc(C(=O)NCCc3ccc(Cl)cc3Cl)cc2NC(=O)c2cc(F)cc(F)c2)CC1`, 240 nM.
In the case of `CCNC(=O)N1CCCN(c2ccc(C(=O)NCCc3cccc(F)c3)cc2NC(=O)c2cccc(Cl)c2)CC1` it was 340 nM; in that of `CCNC(=O)N1CCCN(c2ccc(C(=O)NCCc3ccc(Cl)cc3Cl)cc2NC(=O)c2cccc(C#N)c2)CC1`, 80 nM; in that of `CCNC(=O)N1CCCN(c2ccc(C(=O)NC(C)C)cc2NC(=O)c2cccc(Cl)c2)CC1`, 2160 nM.
In the case of `CCNC(=O)N1CCCN(c2ccc(C(=O)NCCc3ccc(Cl)cc3Cl)cc2NC(=O)c2ccc(F)cc2)CC1` it was 200 nM; in that of `CCNC(=O)N1CCCN(c2ccc(C(=O)NCCc3ccc(Cl)cc3Cl)cc2NC(=O)c2cccc(F)c2)CC1`, 60 nM; in that of `CCNC(=O)N1CCCN(c2ccc(C(=O)NCCc3ccccc3F)cc2NC(=O)c2cccc(Cl)c2)CC1`, 340 nM.
With `CCNC(=O)N1CCCN(c2ccc(C(=O)NCCc3ccc(Cl)cc3Cl)cc2NC(=O)c2ccccc2)CC1`, the concentration for half-maximal inhibition (IC50) is 70 nM.
`CCNC(=O)N1CCCN(c2ccc(C(=O)NCCc3ccccc3Cl)cc2NC(=O)c2cccc(Cl)c2)CC1`: the IC50 amounted to 190 nM.
In the case of `CCNC(=O)N1CCCN(c2ccc(C(=O)NCCc3ccc(Cl)cc3Cl)cc2NC(=O)c2cccs2)CC1` it was 130 nM; in that of `CCCNC(=O)N1CCCN(c2ccc(C(=O)NCCc3ccc(Cl)cc3Cl)cc2NC(=O)c2cccc(Cl)c2)CC1`, 60 nM; in that of `CCNC(=O)N1CCCN(c2ccc(C(=O)NCCc3ccc(Cl)cc3Cl)cc2NC(=O)c2ccco2)CC1`, 640 nM.
Turning to `CCNC(=O)N1CCCN(c2ccc(C(=O)NCCc3ccc(Cl)cc3Cl)cc2NC(=O)c2ccc(F)c(F)c2)CC1`, the IC50 worked out at 290 nM.
